Data published in article PMC6466550 (ACS Medicinal Chemistry Letters, 2019).

Tested on: FOPFlash reporter
Experiment: Wnt reporter assay, FOPFlash negative control
Assay type: cell-based
Conditions: 293T cells, 50 mM LiCl, 24 h, luciferase
In short: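 293T cells transfected with the FOPFlash plasmid, whose TCF/LEF binding sites are mutated. This plasmid served as a negative control for the TOPFlash reporter, which carries eight TCF/LEF binding-site repeats. Wnt signalling was activated with the GSK3beta inhibitor LiCl. Cells were exposed to increasing concentrations of test compound, and reporter activity was then measured.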

CCOC(=O)c1ccc(NS(=O)(=O)c2ccc(Br)cc2)cc1 [Compound 17]
Effect on activity of FOP reporter: failed to prevent
